Compound activity: PubChem, several laboratories
Hits are enriched below; roughly 2% of the tested compounds scored in any of these assays.
TWEAK-Fn14 inh = inhibitors of TWEAK-Fn14 interaction signaling. inhibition, % at 10 µM. AID 1159606. actives 2% (n = 360,000). TWEAK-stimulated Fn14 reporter cells, luciferase luminescence, 8 h; in the data active = inhibition above about 50%
LGR2 antag = Drosophila LGR2 receptor signaling inhibition | inhibition, % at 9.99 µM | HEK293 LGR2, CRE-luciferase, bursicon-stimulated, 4 h | actives 0.35% (n = 380,000);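 active = drop in luminescence signal, shown as inhibition above about 50% in the replicate tests, limit read from the data, passing the limit was not always enough; inconclusive = probably only some replicates passing the limit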;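 also: agonist challenge used bursicon conditioned medium at about half maximal strength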
CaV13 FRET inh = Primary screen for inhibitors of IQ motif and Ca2+-dependent inactivation inhibitor domain binding in CACNA1D, Förster resonance energy transfer in living cells, …; AID 743397; HEK cells, CFP/YFP FRET ICDI-IQ, plate reader, 10 min; percent FRET-ratio fall versus neutral wells; inhibition, % at 12.3 µM; actives 0.098% (n = 340,000);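 active = mean replicate inhibition of at least 30% and at least 1% of replicates passing that level; inconclusive = only one of the two criteria is met; inactive = neither criterion is met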;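 also: 0% = median of the neutral control wells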
TROY NFkB inh = TROY signaling inhibition; actives 0.98% (n = 360,000); AID 1347056; inhibition, % at 10 µM; Q293 LMP1-TROYcd NF-kB luciferase reporter, 4 h;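 active = compounds whose plate-normalised and pattern-corrected inhibition of the luciferase reporter signal at the single screening dose is 50% or more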
XiGFP reactiv = reactivates the inactive X chromosome in mouse fibroblasts; activation, % at 7.58 µM; XiGFP mouse fibroblasts, % GFP-positive cells imaging, 3 d; cells co-treated with 5-aza-dC sensitizer; scaled so ellipticine positive control = 100%; AID 743238; actives 0.055% (n = 360,000);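 active = mean normalized replicate activation at least 10% and every replicate at or above 10%; inconclusive = only one of the two criteria met; inactive = mean below 10% and not all replicates reach 10%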;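 also: 0% = median of on-plate neutral control wells and 100% = ellipticine 6 µM median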
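System: 68-5-11 XiGFP fibroblast line | Buffer or medium: DMEM containing 5-aza-dC | Compound: Single point | Times: Compounds 3 days, fix/stain 15 min at room temperature | Benchmarks: Positive control ellipticine, 6 µM final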
* = called active by the depositor; u = inconclusive; x = no result given; + = active, no number.

SMILES	TWEAK-Fn14 inh	LGR2 antag	CaV13 FRET inh	TROY NFkB inh	XiGFP reactiv
COc1ccccc1/C=C/C(C)=O	-2	8	-4	-26	0
COc1ccc(NC(=O)Cc2coc3cc(C)c(C(C)C)cc23)cc1S(=O)(=O)N1CCOCC1	53*	12	-3	28	0
O=C(C[C@H]1C=C[C@H](NC(=O)CN2CCOCC2)[C@H](CO)O1)NC1CCCCC1	x	-2	x	x	0
O=C(CN(Cc1ccccc1)C(=O)CCl)c1cccc(Br)c1	66*	25	-6	5	0
Cc1ccc(-c2csc(N3C(=N)SCC3=O)n2)cc1	x	-66	-2	x	0
O=C(CCCN1C(=O)/C(=C/c2ccc3c(c2)OCO3)SC1=S)Nc1cccc(C(=O)O)c1	56*	-4	x	31	0
O=C(O)c1ccc(CN2C(=O)c3cccc4c([N+](=O)[O-])ccc(c34)C2=O)cc1	53*	-2	x	71*	x
CC(C)(C)c1nn(-c2ccccc2)c2[nH]c(=O)c(CNc3ccc4c(c3)OCCO4)cc12	96*	18	x	82*	x
COc1ccc(C(=O)NCCSc2ccccn2)cc1	65*	x	-4	11	x
COc1ccc(CN(C)C[C@H]2OCCCC[C@H](C)Oc3ccc(NC(=O)c4ccncc4)cc3C(=O)N([C@H](C)CO)C[C@@H]2C)cc1	x	-10	x	x	0
COc1ccccc1NC(=O)Nc1ccc2c(c1)OCCO2	-19	x	-3	2	x
CC(=O)Nc1cccc2c1O[C@@H](CN(C)C(C)=O)[C@H](C)CN(C)C2=O	x	x	x	x	0
CCC(=O)N1CC(=O)N2[C@H](CO)[C@H](c3ccc(C#Cc4cccc(OC)c4)cc3)[C@H]2C1	x	4	x	x	0
COc1ccc(N=C2C(=Nc3ccc(OC)cc3)N(c3ccc(OC)cc3)C(=S)N2C(=O)c2ccc(OC)cc2)cc1	-41	x	-4	-25	x
Cc1ccccc1CSc1nc(C(C)(C)C)cc(=O)[nH]1	2	-23	-10	65*	0
CCCSc1ncc(Cl)c(C(=O)Nc2ccc(S(=O)(=O)Nc3ncccn3)cc2)n1	58*	2	-6	-14	0
COc1ccc(-c2nc(-c3cccs3)c(-c3cccs3)[nH]2)cc1OC	-9	x	-6	-14	x
CCOC(=O)c1c(N)c2cc([N+](=O)[O-])ccc2n1C	-41	-20	-5	-19	0
Fc1ccc2cnc(CCO[C@H]3CCCCO3)cc2c1	67*	54*	-12	9	0
C#C[C@]1(O)CCC2C3CCC4=Cc5oncc5CC4(C)C3CCC21C (some centres not stated)	0	x	-5	51*	0
O=C(NC(=O)c1ccccc1)Nc1ccccc1	72*	37	-4	10	0
Fc1ccc(CNc2ncccn2)cc1	15	-3	-5	-2	0
Cc1ccc(S(=O)(=O)Nc2ccc(NC(=O)Nc3cccc(C(F)(F)F)c3)cc2)cc1	86*	14	-19	41	0
CCOC(=O)c1c(C)oc2c1c(C=NCC1CCCO1)c(O)c1ccccc12 (configuration not stated)	29	x	x	69*	x
Oc1cccc2ccc(/C=C/c3ccccc3Br)nc12	56*	-95	-20	55*	1
SMILES	TWEAK-Fn14 inh	LGR2 antag	CaV13 FRET inh	TROY NFkB inh	XiGFP reactiv
COCCNC(=O)C[C@H]1CC[C@H]2[C@@H](COc3ccc(NC(=O)C4CCCC4)cc3C(=O)N2C)O1	x	8	x	x	0
CC1(C)CC2CC(C)(CN2C(=O)c2cc(-c3ccc(O)cc3)on2)C1 (configuration not stated)	-35	12	-4	62*	0
CCN1/C(=C/c2ccc3cc(C)ccc3[n+]2CC)Sc2cc(C)c(C)cc21	45	14	-6	29	162*
O=C(C[C@H]1CC[C@H](NC(=O)C2CCOCC2)[C@@H](CO)O1)Nc1nccs1	x	-7	x	x	0
Cn1cnc(S(=O)(=O)Nc2ccc(OC(F)(F)F)cc2)c1	-2	8	+	-3	0
O=S1(=O)C=C(SCCN2CCCCC2)c2ccccc21	-22	x	x	-13	x
O=C(Nc1cc(F)ccc1F)N1C[C@H]2[C@@H](c3ccccc31)[C@@H](CO)N2Cc1cccnc1	x	0	x	x	0
CCN(CC)CCN(C(=O)c1ccccc1OC)c1nc2ccc(F)cc2s1	-27	-16	-4	76*	0
O=C(NCCCN1CCOCC1)[C@@H]1[C@@H](CO)[C@@H]2Cn3c(cccc3=O)[C@H]1N2C(=O)C1CCCC1	x	-18	x	x	0
Cc1c(Nc2cc(Cl)c3nonc3c2[N+](=O)[O-])c(=O)n(-c2ccccc2)n1C	50*	103*	-9	84*	19*
O=C(Nc1nc2c(s1)CCCC2)c1ccc(N2C(=O)CCC2=O)cc1	-12	-36	x	-31	0
CCCc1ccc(OC(=O)c2cccs2)cc1	-26	-16	-8	-11	x
CCn1c(SCC(=O)c2cc(C)n(CC3CCCO3)c2C)nc2ccccc21 (configuration not stated)	-5	x	-3	6	x
O=C(/C=C/c1cccs1)Nc1cccc(NC(=O)/C=C/c2cccs2)n1	73*	43	-5	26	0
Cc1ccc(NC(=O)Nc2ccc3c(c2)C(=O)N(C)[C@@H]2CC[C@@H](CC(=O)O)O[C@H]2CO3)cc1	x	21	x	x	0
CCCCc1cc(=O)oc2c(CN(C)C)c(O)ccc12	-7	x	x	-1	x
CCOC(=O)c1cccc(NC(=O)/C=C/c2ccc([N+](=O)[O-])cc2)c1	79*	6	x	57*	0
COCC#Cc1cnc2c(c1)C(=O)N([C@@H](C)CO)C[C@H](C)[C@@H](CN(C)Cc1ccc3c(c1)OCO3)O2	x	2	x	x	-1
Cc1ccc(C(=O)NNC(=O)CCCN2C(=O)/C(=C/c3ccccc3Cl)SC2=S)cc1	48	9	-4	34	0
CC(C)c1noc2ncc(C(=O)c3cc(Cl)cc(Cl)c3O)cc12	10	x	x	62*	x
C[C@H]1CN([C@@H](C)CO)C(=O)c2cccc(NC(=O)C3CC3)c2O[C@@H]1CN(C)C(=O)Nc1ccc(F)cc1	x	-9	x	x	0
Cc1csc(NC(=O)c2cccn2C)n1	21	-34	-7	-30	x
